Screening results (PubChem)
Dynein transport: blocks dynein driven cargo transport along microtubules. 3617.4 mouse cells, GR-EGFP nuclear translocation imaging; test concentration mostly 20 µM; stimulated with dexamethasone, 1 µM; stronger effect = lower value. z-score, hits read low. actives 0.47% (n = 220,000). AID 1381;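 active means plate z-score of nuclear minus cytoplasmic receptor signal below a set negative limit, without overly bright fluorescence or cell loss, cut at about -3.5 in these data, passing the limit was not always enough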;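 further: z-score of nuclear minus cytoplasmic ring GR-EGFP intensity difference per well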
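Buffer or medium: tet-free, stripped-serum medium; Also added: dexamethasone, 1.0 µM final; Technique: high-content fluorescence imaging after fixation; Times: 48 h induction, 1 h compound, 30 min dex at 37 °C; Read-out: per-cell GR-EGFP intensity, nucleus versus surrounding cytoplasmic ring, well-averaged.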
KCC2 mod: modulates chloride dependent transport by human KCC2; Q9H2X9; KCC2 cells, thallium flux FluoZin-2 fluorescence; B-score of Tl+ flux slope (higher = more flux/activation; lower = inhibition) at 10 µM; actives 2.2% (n = 190,000); AID 1456;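 active means thallium flux slope and its plate-corrected score both differing from the plate sample mean at a set confidence after two filtering rounds, in either direction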;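 further: slope of fluorescence scaled to starting intensity during 10 to 20 s after thallium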
ABCB6 inh 2: blocks the human ABCB6 transporter. K562-ABCB6 porphyrin accumulation, flow cytometry, 1 h; stronger effect = lower value. actives 0.19% (n = 360,000). fluorescence ratio to DMSO, % at 10 µM. Q9NP58;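 active means fluorescence ratio to DMSO below 75%, the collection mean minus 3 SD; inconclusive means too few cells collected in the well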;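 further: signal is porphyrin accumulated inside mitochondria; lower ratio means ABCB6 inhibition with less porphyrin fluorescence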
V-ATPase pH: regulators of yeast V-ATPase proton transport; response, % at 10 µM; AID 504577; S. cerevisiae, pHLuorin cytosolic pH fluorescence; actives 0.37% (n = 350,000); in the data active means response mostly above about 7.3%, no sharp cut-off; inactive means mostly below about 5.4%; further: actives read high
p-CIP stab down: p/CIP protein destabilization | Q05BA5 | F442A p/CIP-EGFP cells, EGFP fluorescence, 16 h | decrease of EGFP signal, % at 10 µM | actives 0.01% (n = 290,000) | AID 1984;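 active means EGFP signal decrease of at least 30% at 10 µM or well 3 SD below plate mean, unless failing retest; inactive means the rest, including hits failing retest or dose response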
Dynein confirm: dynein cargo transport inhibition, confirmation; shares compounds with Dynein transport; 3617.4 GR-EGFP nuclear translocation imaging, dexamethasone-induced; calls only at 20 µM; actives 69% (n = 1,000);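 active means inhibition of receptor movement into the nucleus at or above a set limit in both runs, with normal cell brightness and cell count; inconclusive means limit reached in only one run, brightness and count normal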;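 further: dexamethasone at 1 µM final in well for 30 min; nuclear minus cytoplasmic GR-EGFP mean intensity difference in channel 2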
Of the large screens only hits and unclear results are named; the others gave an inactive call (follow-up assays come after a bar, where shown). Shown is part of a subset that was picked to be rich in hits.

COc1ccc(OC)c(S(=O)(=O)Nc2ccc(O)c3ccccc23)c1	Dynein transport -4.2 | Dynein confirm inactive
O=C(CSc1nc2cc([N+](=O)[O-])ccc2n1-c1ccccc1)NCc1ccc2c(c1)OCO2	none
O=C(N/N=C/c1sc(N2CCOCC2)nc1-c1ccccc1)c1ccc(O)cc1	none
N#Cc1ccc(/C=C/C(=O)c2cccnc2)cc1	Dynein transport -5.05 | Dynein confirm active
C=C(CC)C(=O)c1ccc(OCC(=O)O)c(Cl)c1Cl	Dynein transport -3.7 | Dynein confirm active
CC(=O)Nc1cccc(C(=O)/C=C/c2ccc(F)cc2)c1	Dynein transport -3.9 | Dynein confirm active
CCC(=O)N1c2ccccc2NC2=C(C(=O)CC(C)(C)C2)C1c1cccnc1 (stereo not drawn)	none
CC(C)=C1C2CCC1C1C(=O)N(c3nccs3)C(=O)C21 (stereo not drawn)	none
CCCCc1c(C)c(C#N)c2nc3ccccc3n2c1Cl	Dynein transport -5.2 (no result: ABCB6 inh 2, V-ATPase pH) | Dynein confirm active
CCc1ccccc1-n1c(SCC(=O)NC)nnc1-c1ccco1	none (no result: Dynein transport, KCC2 mod)
COc1cccc(C2CC(C(F)(F)F)n3nc(C(=O)NCc4cccnc4)cc3N2)c1 (stereo not drawn)	Dynein transport -3.6 | Dynein confirm inactive
OC(CNCCc1ccc(C(F)(F)F)cc1)COc1ccc2ccccc2c1 (stereo not drawn)	Dynein transport -4.8 | Dynein confirm inactive
COc1cccc(N2C(=NC(=O)C3CCCCC3)SC3CS(=O)(=O)CC32)c1 (stereo not drawn)	none (no result: Dynein transport, KCC2 mod)
CCN(Cc1ccc(OC)c(F)c1)C(=O)CCl	Dynein transport -4.3 | Dynein confirm inconclusive
COc1ccc(C(=O)/C=C/C(=O)N(CC(=O)NC2CCCCC2)CC2CCCO2)c(O)c1 (stereo not drawn)	none | Dynein confirm active
CC1C/C(=C/c2ccco2)C(=O)/C(=C/c2ccco2)C1 (stereo not drawn)	none (no result: ABCB6 inh 2, V-ATPase pH) | Dynein confirm active
CCCN1C/C(=C/c2ccc3c(c2)OCO3)C(=O)/C(=C/c2ccc3c(c2)OCO3)C1	Dynein transport -4.6 | Dynein confirm active
CC(C)(C)NC(=O)COc1coc(CN2CCN(C(=O)c3ccco3)CC2)cc1=O	none (no result: Dynein transport, KCC2 mod, p-CIP stab down)
O=C(Oc1oc(-c2ccco2)nc1C=Nc1ccccc1)c1ccoc1	Dynein transport -4.04 | Dynein confirm active
Cc1ccc(/C=C2\CCC3=C2OC(N)=C(C#N)C3c2ccc(C)cc2)cc1 (stereo not drawn)	none | Dynein confirm inactive
COC(=O)C1Sc2[nH]c(=O)sc2C(c2ccc(Cl)cc2)C1C(=O)OC (stereo not drawn)	none (no result: KCC2 mod)
COc1cccc(OC)c1C(=O)NC(=S)N1CCN(c2ccc(C(F)(F)F)cc2[N+](=O)[O-])CC1	none
O=C(CCl)N(c1ccccc1)c1ccccc1	Dynein transport -4.5 | Dynein confirm active
CCOc1cc(/C=C\[N+](=O)[O-])ccc1OCC(=O)Nc1ccccc1C	Dynein transport -3.55 (no result: KCC2 mod) | Dynein confirm active
CC(C)OC(=O)N(C)C[C@@H]1OCc2cn(nn2)CCCC(=O)N([C@@H](C)CO)C[C@H]1C	none (no result: Dynein transport, KCC2 mod, p-CIP stab down)
COc1ccccc1N1C(=O)C2CC(C)=C(C)CC2C1=O (stereo not drawn)	none (no result: KCC2 mod)
COc1cccc(C(=O)C(C#N)=C(SC)SC)c1	Dynein transport -4.5 | Dynein confirm active
CCCC#Cc1ccc2c(c1)O[C@H](CN(C)C(=O)CC1CC1)[C@H](C)CN([C@@H](C)CO)S2(=O)=O	none (no result: Dynein transport, KCC2 mod, p-CIP stab down)
Cc1[nH]c2ccccc2c(=O)c1C(=O)/C=C/c1ccccc1	Dynein transport -6 | Dynein confirm active
C=CCNCCCOc1ccc(Cl)cc1C(C)(C)C	Dynein transport -6.67 | Dynein confirm inactive
O=C(CSc1nnc(-c2ccc(F)cc2)o1)N1CCCCC1	none (no result: Dynein transport, KCC2 mod)
CC1=NOC(=O)/C1=C\c1ccc(-c2ccc(Br)cc2)o1	Dynein transport -4.1 | Dynein confirm inconclusive
CCOc1ccc(NC(=O)CCC(=O)Oc2ccc(C)cc2)cc1	none (no result: Dynein transport, KCC2 mod)
O=C1NC[C@H](CCCCN2C[C@H](Cc3ccccc3)N(Cc3ccccc3)C(=O)C2=O)N(CCC2CCCCC2)C1=O	none (no result: Dynein transport, KCC2 mod, V-ATPase pH, p-CIP stab down)
COc1cc(CNc2ncnc3c2ncn3[C@H]2CN(Cc3ccco3)C[C@@H](CO)O2)cc(OC)c1OC	none (no result: Dynein transport, KCC2 mod, V-ATPase pH, p-CIP stab down)
O=C1CC(N2CCN(c3ccc(F)cc3)CC2)C(=O)N1Cc1ccc(N2CCCC2=O)cc1 (stereo not drawn)	none (no result: KCC2 mod)
Cc1ccc(-n2c(SCC(=O)NCCN3C(=O)CSC3=O)nnc2-c2ccccc2)cc1	none
CCC(=O)OCCNc1cc(Sc2nccn2C)c2nonc2c1[N+](=O)[O-]	Dynein transport -4.78 | Dynein confirm inconclusive
COC(=O)c1cc([N+](=O)[O-])c(-n2cncn2)c([N+](=O)[O-])c1	Dynein transport -4.6 | Dynein confirm active
Cc1c(C#N)c(NC(=O)CCl)n(Cc2cccs2)c1C	Dynein transport -5.25 | Dynein confirm active
CC(=O)Nc1ccc(CN(C)c2c(C)nc3ccc(C(=O)N(C)Cc4ccccc4)cn23)cc1	none (no result: Dynein transport, KCC2 mod, V-ATPase pH, p-CIP stab down)
COc1ccc(NC(=O)C(Cl)=C(Cl)Cl)cn1	Dynein transport -4.49 | Dynein confirm active
O=C(O)CCN1C(=O)/C(=C\c2ccc(-c3nc4ccccc4s3)o2)SC1=S	none | Dynein confirm inactive
Cc1ccc2c(c1)N(CC(=O)NCCc1ccccc1)C(=O)c1cccnc1O2	none (no result: Dynein transport, KCC2 mod)
COc1ccc([N+](=O)[O-])c(S(=O)(=O)c2ccccc2)n1	Dynein transport -5.5 | Dynein confirm active
O=C(Cc1cccs1)Nc1nc(-c2ccc(F)cc2F)cs1	Dynein transport -3.5 | Dynein confirm inactive
C=CCSc1nc2ccccc2n1C(=O)/C=C/c1cc(OC)c(OC)c(OC)c1	Dynein transport -6 | Dynein confirm active
CN1C(=O)CN(CCN2CC(=O)N(C)C(=O)C2)CC1=O	none (no result: Dynein transport, KCC2 mod, p-CIP stab down)
CCOC(=O)c1cn(-c2c(Cl)cccc2Cl)c2cc(Cl)c([N+](=O)[O-])cc2c1=O	Dynein transport -4.4 | Dynein confirm active
COc1ccc(-c2c(C#N)c(N)nc3sc(C(=O)c4ccccc4)c(N)c23)cc1	none | Dynein confirm inactive
CCOC(=O)C1CCN(S(=O)(=O)c2ccc(Cl)cc2OC)CC1	none (no result: KCC2 mod)
CCn1c(=O)cc(OCC(=O)N2CCCC2)c2ccccc21	none
